ChEMBL document CHEMBL1687898, “Structure-activity relationships in glycosylated 2-phenyl-indoles, 2-phenyl-benzo[b]thiophenes and 2-phenyl-benzo[b]furans as DNA binding and potential antitumor agents” (Bioorg Med Chem, 2011)

How the values were obtained:
Nucleic Acid [1] = experiment: Displacement of ethidium bromide from herring sperm DNA assessed as remaining ethidium bromide at 100 uM by FID assay; type: nucleic-acid assay; details: Clupeidae
Nucleic Acid [2] = experiment: Displacement of ethidium bromide from herring sperm DNA assessed as remaining ethidium bromide at 50 uM by FID assay; type: nucleic-acid assay; details: Clupeidae
In short: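 Single-point FID. Read EtBr (5 µM) in BPE buffer (pH 7.0), exc 520 nm, em 540–700 nm, then read again with sheared herring sperm DNA added; the intensity difference is 100%. Compound added from 10 mM DMSO stock to a final 50 µM, equilibrated ~3 min, rescanned until steady. % EtBr remaining is the mean of triplicates.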

HT-29 [3] = experiment: Cytotoxicity against human HT-29 cells assessed as cell viability at 25 uM by MTS assay; type: functional; details: read-out: Activity
In short: (§1)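 Cells kept in DMEM high glucose with 10% FBS and 2 mM L-glutamine, 37 °C, 5% CO2, and seeded at 1 × 10⁴ cells/well. After 24 h, switched to serum-free DMEM-F12 with albumin, transferrin and insulin, with or without compound. Incubated 3 days at 37 °C in triplicate to quintuplicate wells. MTS added for 2–2.5 h and read at 490 nm. Viability given as % of media-only control. IC50 from Boltzmann nonlinear regression.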

MCF7 [4] = experiment: Cytotoxicity against human MCF7 cells by MTS assay; type: functional, cell-based; in short: as §1
HepG2 [5] = experiment: Cytotoxicity against human HepG2 cells assessed as cell viability at 25 uM by MTS assay; type: functional; details: read-out: Activity; in short: as §1
MCF7 [6] = experiment: Cytotoxicity against human MCF7 cells assessed as cell viability at 25 uM by MTS assay; type: functional; details: read-out: Activity; in short: as §1
HepG2 [7] = experiment: Cytotoxicity against human HepG2 cells by MTS assay; type: functional, cell-based; in short: as §1
HT-29 [8] = experiment: Cytotoxicity against human HT-29 cells by MTS assay; type: functional, cell-based; in short: as §1
HepG2 [9] = experiment: Cytotoxicity against human HepG2 cells assessed as cell viability at 100 uM by MTS assay; type: functional; details: read-out: Activity
HT-29 [10] = experiment: Cytotoxicity against human HT-29 cells assessed as cell viability at 100 uM by MTS assay; type: functional; details: read-out: Activity
MCF7 [11] = experiment: Cytotoxicity against human MCF7 cells assessed as cell viability at 100 uM by MTS assay; type: functional; details: read-out: Activity
Nucleic Acid [12] = experiment: Displacement of ethidium bromide from herring sperm DNA assessed as compound concentration required to 50% fluorescence loss of EtBr by FID assay; type: nucleic-acid assay; details: Clupeidae
In short: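 Multiple-point FID in the same system: 0.2 µL aliquots of 10 mM DMSO stock added stepwise, fluorescence read after each addition, until 50% loss of EtBr fluorescence. Apparent binding constant K_Ligand = K_EtBr × [EtBr]/[Ligand]50%.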

Nucleic Acid [13] = experiment: Displacement of ethidium bromide from herring sperm DNA assessed as remaining ethidium bromide at 20 uM by FID assay; type: nucleic-acid assay; details: Clupeidae

| Compound | Activity (Nucleic Acid [1]) [%] | Activity (Nucleic Acid [2]) [%] | viability at 25 µM (HT-29 [3]) [%] | IC50 (MCF7 [4]) [µM] | viability at 25 µM (HepG2 [5]) [%] | viability at 25 µM (MCF7 [6]) [%] | IC50 (HepG2 [7]) [µM] | IC50 (HT-29 [8]) [µM] | viability at 100 µM (HepG2 [9]) [%] | viability at 100 µM (HT-29 [10]) [%] | viability at 100 µM (MCF7 [11]) [%] | Activity (Nucleic Acid [12]) [µM] | Activity (Nucleic Acid [13]) [%] |
| --- | --- | --- | --- | --- | --- | --- | --- | --- | --- | --- | --- | --- | --- |
| C[C@@H]1O[C@@H](OCC#Cc2c(-c3ccccc3)sc3ccccc23)CC[C@@H]1N | 79.9 | 79.9 |  |  |  |  |  |  |  |  |  |  |  |
| C[C@@H]1O[C@@H](OCCCc2c(-c3ccccc3)sc3ccccc23)CC[C@@H]1N | 51.9 |  | < 1 | 11.8 | < 1 | < 1 | 7.5 | 8.2 |  |  |  |  |  |
| CC(=O)O[C@@H]1CC[C@H](OCC#Cc2c(-c3ccccc3)oc3ccccc23)O[C@H]1C |  |  | 8 |  | 5 | 24 | 19.2 | 11.8 |  |  |  |  |  |
| C[C@@H]1O[C@@H](OCC#Cc2c(-c3ccccc3)oc3ccccc23)CC[C@H]1O |  | 96.7 | 3 |  | < 1 | 38 | 15.3 | 13.1 |  |  |  |  |  |
| CC(=O)O[C@@H]1CC[C@H](OCCCc2c(-c3ccccc3)sc3ccccc23)O[C@H]1C |  |  | 9 |  | 72 | 47 |  | 10.2 |  |  |  |  |  |
| OCCCc1c(-c2ccccc2)oc2ccccc12 |  |  | 76 |  | 91 | 94 |  |  | < 1 | < 1 | 16 |  |  |
| Cc1ccc(S(=O)(=O)n2c(-c3ccccc3)c(C#CCO[C@H]3CC[C@@H](O)[C@H](C)O3)c3ccccc32)cc1 |  | 111 | 54 |  | 27 | 40 |  |  |  |  |  |  |  |
| C[C@@H]1O[C@@H](OCC#Cc2c(-c3ccccc3)sc3ccccc23)CC[C@H]1N |  |  | < 1 | 6.6 | < 1 | < 1 | 4.7 | 5.3 |  |  |  |  |  |
| C[C@@H]1O[C@@H](OCC#Cc2c(-c3ccccc3)sc3ccccc23)CC[C@H]1O |  | 103 | 6 |  | 25 | 51 | 16.4 | 11.1 |  |  |  |  |  |
| Cc1ccc(S(=O)(=O)n2c(-c3ccccc3)c(C#CCO[C@@H]3CC[C@@H](O)[C@H](C)O3)c3ccccc32)cc1 |  | 109 | 24 |  | 5 | 33 | 18.6 |  |  |  |  |  |  |
| C[C@@H]1O[C@H](OCC#Cc2c(-c3ccccc3)oc3ccccc23)CC[C@H]1O |  | 103 | 7 |  | 6 | 29 | 22.3 | 12.4 |  |  |  |  |  |
| C[C@@H]1O[C@@H](OCCCc2c(-c3ccccc3)oc3ccccc23)CC[C@H]1O |  |  | 25 |  | 62 | 65 |  | 16.9 |  |  |  |  |  |
| OCCCc1c(-c2ccccc2)sc2ccccc12 |  |  | < 1 |  | 87 | 79 |  | 16.3 | < 1 | < 1 | < 1 |  |  |
| CC(=O)O[C@@H]1CC[C@H](OCCCc2c(-c3ccccc3)oc3ccccc23)O[C@H]1C |  |  | 19 |  | 42 | 53 |  | 17.8 |  |  |  |  |  |
| C[C@@H]1O[C@@H](OCC#Cc2c(-c3ccccc3)sc3ccccc23)CC[C@@H]1OC=O |  |  | 2 |  | 17 | 59 | 19.8 | 12.6 |  |  |  |  |  |
| C[C@@H]1O[C@@H](OCCCc2c(-c3ccccc3)sc3ccccc23)CC[C@H]1O |  |  | 19 |  | 84 | 68 |  | 15.3 |  |  |  |  |  |
| CC(=O)O[C@@H]1CC[C@H](OCC#Cc2c(-c3ccccc3)sc3ccccc23)O[C@H]1C |  |  | < 1 |  | < 1 | 27 | 12.3 | 7.2 |  |  |  |  |  |
| C[C@@H]1O[C@@H](OCC#Cc2c(-c3ccccc3)oc3ccccc23)CC[C@@H]1N | 68.5 | 68.5 |  |  |  |  |  |  |  |  |  |  |  |
| Cc1ccc(S(=O)(=O)n2c(-c3ccccc3)c(C#CCO[C@@H]3CC[C@H](N)[C@H](C)O3)c3ccccc32)cc1 |  | 19.8 | < 1 | 5.3 | < 1 | < 1 | 5 | 5.3 |  |  |  | 55 | > 100 |
| C[C@@H]1O[C@@H](OCC#Cc2c(-c3ccccc3)sc3ccccc23)CC[C@@H]1O |  |  | 10 |  | 10 | 56 | 15.6 | 13.4 |  |  |  |  |  |
| C[C@@H]1O[C@@H](OCCCc2c(-c3ccccc3)oc3ccccc23)CC[C@@H]1N | 43.5 |  | < 1 | 13.8 | < 1 | < 1 | 7.7 | 6.9 |  |  |  |  |  |
| CC(=O)O[C@@H]1CC[C@@H](OCC#Cc2c(-c3ccccc3)oc3ccccc23)O[C@H]1C |  |  | 9 |  | 15 | 78 | 20.9 | 10.7 |  |  |  |  |  |
| CC(=O)O[C@@H]1CC[C@@H](OCC#Cc2c(-c3ccccc3)sc3ccccc23)O[C@H]1C |  |  | < 1 |  | 8 | 40 | 15.7 | 10 |  |  |  |  |  |
| C[C@@H]1O[C@H](OCC#Cc2c(-c3ccccc3)sc3ccccc23)CC[C@@H]1N |  | 26.6 | < 1 | 7.7 | < 1 | < 1 | 4.9 | 4.6 |  |  |  | 45 |  |
| C[C@@H]1O[C@@H](OCC#Cc2c(-c3ccccc3)sc3ccccc23)CC[C@H]1OC=O |  |  |  |  | < 1 | 37 | 17.4 | 7.7 |  |  |  |  |  |
| C[C@@H]1O[C@@H](OCC#Cc2c(-c3ccccc3)sc3ccccc23)CC[C@@H]1OC(=O)c1ccccc1 |  |  | 81 |  | 99 | 100 |  |  |  |  |  |  |  |
| C[C@@H]1O[C@H](OCC#Cc2c(-c3ccccc3)sc3ccccc23)CC[C@H]1O |  | 99.9 | 2 |  | 7 | 23 | 13.6 | 12.8 |  |  |  |  |  |
| C[C@@H]1O[C@H](OCC#Cc2c(-c3ccccc3)oc3ccccc23)CC[C@@H]1N |  | 26.9 | < 1 | 8.3 | < 1 | < 1 | 6.7 | 5.4 |  |  |  | 55 | > 100 |
| Cc1ccc(S(=O)(=O)n2c(-c3ccccc3)c(C#CCO[C@H]3CC[C@H](N)[C@H](C)O3)c3ccccc32)cc1 |  | 38.6 |  |  |  |  |  |  |  |  |  |  |  |
